This is a sample that favours compounds with a hit; in the whole collection about 2.6% have one here.
NR2E3 ag-1 = activates human NR2E3 receptor; inhibition of corepressor binding, % at 3.98 µM; Q9Y5X4; CHO-S Gal4-NCOR/VP16-NR2E3 two-hybrid, luciferase; 360,000 tested, 0.35% active; AID 602229;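 active = inhibition above the mean of all tested compounds plus 3 SD, cut at about 70% in these data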;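 also: 0% = DMSO with NR2E3 transfected cells and 100% = cells lacking NR2E3 construct; higher means lower luciferase signal from less NR2E3 corepressor binding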
Target sequence (Q9Y5X4 whole entry, looked up, the tested form may be a part): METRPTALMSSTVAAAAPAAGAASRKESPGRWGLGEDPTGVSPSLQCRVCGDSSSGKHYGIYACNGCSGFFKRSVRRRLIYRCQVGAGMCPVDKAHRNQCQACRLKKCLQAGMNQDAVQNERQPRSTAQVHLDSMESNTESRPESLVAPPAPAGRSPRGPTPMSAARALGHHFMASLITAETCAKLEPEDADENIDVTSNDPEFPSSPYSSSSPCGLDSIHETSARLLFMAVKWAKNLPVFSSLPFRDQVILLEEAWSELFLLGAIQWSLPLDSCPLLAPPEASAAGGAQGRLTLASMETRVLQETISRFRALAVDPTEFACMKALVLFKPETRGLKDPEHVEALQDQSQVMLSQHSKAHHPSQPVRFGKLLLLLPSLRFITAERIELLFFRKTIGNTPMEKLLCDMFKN
NR1D1 modulator = modulates human Rev-erb alpha binding to DNA; Rev-erbα–FITC-DNA binding, fluorescence polarization, 90 min; activity, % at 10 µM; P20393; 370,000 tested, 0.79% active;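 active = activity above about 14%, limit read from the data; passing the limit was not always enough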;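 also: 0% = DMSO wells with 35 nM protein and 100% = DMSO wells with 750 nM protein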
PG9 binder = PG9 antibody binding by small molecule; 360,000 tested, 0.43% active; TR-FRET gp120-PG9 antibody binding; inhibition, % at 6.7 µM; in the data active = inhibition above about 8.5%
NR2E3 ag-2 = agonists of human nuclear receptor NR2E3 | Q9Y5X4 | GST-NR2E3/biotin-RetCOR TR-FRET, 1536-well | inhibition of corepressor binding, % at 4.78 µM | 320,000 tested, 0.12% active | AID 2300;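 active = percent inhibition above the cutoff of mean plus 3 SD of all tested compounds, set per screening campaign, cut at about 20% in these data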;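 also: 0% = DMSO wells and 100% = biotin wells as full block of FRET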
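System: GST-tagged NR2E3 plus biotinylated RetCOR corepressor; Amount: 1.35 nM GST-tagged NR2E3 final; Dosing: single nominal compound dose of 4.8 µM; Schedule: 5 h incubation at 4 °C; Technique: TR-FRET with europium anti-GST and streptavidin-D2, 340 nm excitation; Controls: biotin wells as high control, 0.6% DMSO wells as low control.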
rCAG binder = molecules binding r(CAG) RNA repeats; r(CAG) RNA repeat, TO-PRO-1 dye displacement fluorescence; 370,000 tested, 1.3% active; inhibition, % at 3 µM; AID 651821;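 active = inhibition above the plate cutoff, the mean of all test compounds on that plate plus 3 SD, cut at about 35% in these data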;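 also: 0% = DMSO alone and 100% = 100 µM mitoxantrone as full dye displacement; higher means more dye released from RNA so lower well fluorescence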
rCAG bind conf = r(CAG) RNA repeat binding, confirmation | shares compounds with rCAG binder | TO-PRO-1 dye displacement fluorescence | inhibition, % at 3 µM | 4,300 tested, 70% active | AID 652065;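 active = inhibition above a per-plate cutoff, the mean inhibition of sample wells plus 3 SD, cut at about 35% in these data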;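 also: loss of TO-PRO-1 fluorescence as compound displaces dye from 1x1 AA loop RNA; 0% = DMSO only wells and 100% = 100 µM mitoxantrone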
dCAG dye counter = counter-screen for rCAG RNA binders: DNA CAG dye complex inhibitors; shares compounds with rCAG binder; d(CAG) DNA oligo TO-PRO-1 dye displacement, fluorescence; inhibition, % at 3 µM; 4,300 tested, 94% active; AID 652068;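 active = inhibition above its plate's cutoff, the mean test-well inhibition plus 3 SD, cut at about 4.8% in these data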;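 also: 0% = DNA dye mix with DMSO and 100% = 100 µM mitoxantrone; hits displace the dye from DNA and so lower well fluorescence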
dCAG dye DR = DNA CAG dye complex inhibition, dose response counter-screen | 250 tested, 20% active | IC50, µM | shares compounds with rCAG binder | DNA CAG/GTC duplex TO-PRO-1 dye displacement fluorescence; in the data active = IC50 below about 10 µM
Numbers without * were called inactive; · = not tested or not shown.

SMILES | NR2E3 ag-1 | NR1D1 modulator | PG9 binder | NR2E3 ag-2 | rCAG binder | rCAG bind conf | dCAG dye counter | others
Cc1csc(NC(=O)Nc2ccc(Cl)cc2)n1 | -96.0 | 6.0 | 0.1 | 5.4 | 37.9* | 6.6 | 9.5*
CN1C(=O)c2cccc(NCCCCCCN3C(=O)c4ccccc4C3=O)c2C1=O | -14.6 | 10.7 | -1.8 | -0.1 | -0.9 | · | ·
CC(C)(C)C1=CC(CC(N)=O)(C(C)(C)C)OC1=O (stereo not given) | · | -3.3 | -1.1 | · | 1.9 | · | ·
CC(C)(C)c1ccc(C(=O)N/C(=C\c2cccc([N+](=O)[O-])c2)C(=O)Nc2cccc(C(=O)O)c2)cc1 | 7.7 | -3.3 | -0.7 | 1.6 | 84.2* | 74.8* | 44.3*
Cc1cc(NC(=O)COc2ccc3c(C)c(C)c(=O)oc3c2)no1 | -2.6 | -0.7 | -1.8 | · | 1.0 | · | ·
COc1cccc(NC(=S)N(Cc2ccc(Cl)cc2)Cc2ccc(C(=O)O)cc2)c1 | -18.4 | -1.1 | 2.2 | 2.6 | 53.5* | 41.7* | 11.0*
CNC[C@H](O)[C@@H](O)[C@H](O)[C@H](O)CO | · | -5.2 | · | · | · | · | ·
COc1ccc(Cl)cc1NC(=S)N(Cc1ccc(C(=O)O)cc1)Cc1ccc(OC)c(OC)c1 | 0.6 | -7.1 | 1.4 | -1.5 | 50.4* | 47.8* | 15.3*
Cc1ccccc1C1=C/C(=C(\SS/C(C(=O)c2ccc(OCC(=O)O)c(Cl)c2Cl)=C2\C=C(c3ccccc3C)SS2)C(=O)c2ccc(OCC(=O)O)c(Cl)c2Cl)SS1 | -4.5 | -13.1 | -2.4 | · | 14.1 | · | ·
c1ccc(-c2noc(-c3ccncc3)n2)nc1 | -117.1 | -1.9 | -1.8 | 3.8 | -2.7 | · | ·
COCCCn1c2nc3ccccc3nc2c2c(=O)n(Cc3ccc(Cl)cc3)cnc21 | 4.9 | 5.5 | -2.0 | 3.5 | -1.9 | · | ·
O=C(O)c1oc2ccccc2c1CSc1ccc(Cl)cc1 | 9.2 | 0.5 | -0.4 | 3.4 | 39.9* | 23.0 | 3.8
Cc1ccccc1S(=O)(=O)N1C(c2ccc(Cl)c(Cl)c2)CC=C(C(=O)O)C1c1cccc(Br)c1 (stereo not given) | · | 5.2 | -1.1 | · | 85.6* | 85.4* | 57.4*
CC1(C(=O)NS(=O)(=O)Cc2cccc(Cl)c2)CCN1C(=O)C1(c2ccc(Cl)cc2)CC1 (stereo not given) | -2.5 | -9.2 | -0.8 | · | 54.4* | 44.7* | 11.5*
COc1cc([N+](=O)[O-])ccc1NC(=S)NNC(=O)c1ccc2c(c1)OCO2 | 4.8 | 13.1 | -0.5 | 1.1 | 64.3* | 57.5* | 15.6*
COc1ccc(/C=N\NC(=O)c2cc(O)c(O)c(O)c2)cc1CN1CCN(c2ccc(F)cc2)CC1 | -2.1 | -1.8 | -3.8 | 2.8 | 41.4* | 44.8* | 19.9*
CCCCNC(=O)c1nc(C2CCN(S(=O)(=O)c3csc(C(=O)O)c3)CC2)oc1-c1ccccc1 | -22.4 | -2.7 | -1.5 | · | 44.2* | 39.4* | 11.3* | dCAG dye DR=>29.9
O=C(Nc1ccc(C(=O)O)cc1)/C(=C\c1ccco1)NC(=O)c1ccccc1Cl | -13.5 | -5.0 | -4.4 | 2.3 | 43.0* | 5.5 | 2.5
Cc1cc(C(=O)COc2cccnc2[N+](=O)[O-])c(C)n1Cc1ccco1 | 29.0 | -13.7 | 0.4 | -0.3 | -1.9 | · | ·
CCC(C)[C@H]1CNCCN1CCc1cc(C(F)(F)F)cc(C(F)(F)F)c1 (stereo not given in full) | 16.6 | 0.2 | -0.9 | -0.7 | 3.7 | · | ·
CC(=O)NS(=O)(=O)c1cccnc1Nc1ccc(Cl)c(Cl)c1 | -19.6 | -3.4 | -2.5 | 1.2 | 36.7* | 37.5* | 14.0*
COc1ccc([C@@H]2CC=C(C(=O)O)[C@H](c3ccc(Br)cc3)N2S(=O)(=O)c2ccccc2C)cc1 | 27.2 | -1.6 | -1.4 | · | 76.8* | 75.5* | 39.9*
CCc1nc2ccc(C(=O)N(C)CCCN(C)C)cn2c1N(CC)CCOC | -9.2 | -4.1 | 0.2 | · | 1.5 | · | ·
Cc1cc(NS(=O)(=O)c2ccc(NC(=O)COc3ccccc3C(C)(C)C)cc2)no1 | -6.6 | 1.2 | -1.4 | 1.2 | 71.5* | 58.1* | 24.7*
O=C(CSCc1cc(=O)[nH][nH]1)Nc1ccc(F)cc1 | -23.3 | 4.0 | -1.7 | -3.5 | 5.6 | · | ·
SMILES | NR2E3 ag-1 | NR1D1 modulator | PG9 binder | NR2E3 ag-2 | rCAG binder | rCAG bind conf | dCAG dye counter | others
CCOC(=O)C1=NN(c2ccccc2)C(=O)/C1=C\c1ccc(N(C)C)cc1 | -14.0 | -0.8 | -1.7 | -1.5 | 60.5* | 62.6* | 19.2*
O=C(Nc1ccc(S(=O)(=O)Nc2nccs2)cc1)c1cc(-c2ccccn2)nc2ccccc12 | -2.6 | -2.1 | -3.4 | 3.2 | 66.3* | 61.0* | 25.6*
O=C1OC(c2cccs2)=N/C1=C\c1ccc(-c2cccc(Cl)c2)o1 | -20.9 | -0.2 | 0.3 | -1.3 | 48.6* | 40.2* | 12.1* | dCAG dye DR=>29.9
CC1(C(=O)NS(=O)(=O)c2cccc(C#N)c2)CCN1C(=O)C1(c2ccc(Cl)cc2)CCC1 (stereo not given) | -2.7 | 2.1 | -1.4 | · | 30.0 | · | ·
CN[C@H]1C[C@@H](c2ccccc2Br)N(C(C)=O)C[C@H]1CO | · | -0.6 | -0.5 | · | 1.3 | · | ·
Cc1c(OCc2nn[nH]n2)ccc2c3c(c(=O)oc12)CCC(C)C3 (stereo not given) | 0.7 | 4.3 | -2.2 | -3.3 | 42.2* | 23.2 | 4.7*
CCOC1=C/C(=C/c2c(N)n3nc(-c4ccccc4)sc3nc2=O)C=CC1=O | -16.3 | 5.8 | -1.1 | · | 48.7* | 58.8* | 24.7*
CCOC(=O)Cc1csc(NC(=O)Nc2cccc(Cl)c2)n1 | -12.3 | 5.4 | -1.4 | -0.5 | 53.2* | 17.5 | 16.2*
CCOC(=O)c1c(NC(=S)Nc2ccc(F)cc2)sc2c1CCC2 | -16.1 | 16.2 | 7.8 | 1.2 | 7.0 | · | ·
CC1=C(C(=O)N2CCCCCC2)CC(CC(=O)NCc2cccc3ccccc23)C(=O)N1CCC1=CCCCC1 (stereo not given) | -4.1 | -5.1 | 0.6 | · | 3.1 | · | ·
COc1cc(C#Cc2c(-c3cncn3C)n(C)c3ccc(-c4cnc(OC)nc4)cc23)cc(OC)c1 | 9.8 | -2.8 | -1.1 | 2.5 | 74.5* | 15.3 | 10.3*
CCOC(=O)N1CCC(NC(=O)c2ccc3c(c2)N(Cc2ccc(F)cc2)CCS3)CC1 | -48.8 | 4.5 | 1.7 | -1.2 | 4.0 | · | ·
COc1ccc(NC(=O)c2c(NC(=O)CCC(=O)O)sc(-c3ccccc3)c2C)cc1 | -15.8 | 2.3 | 2.9 | 3.7 | 50.3* | 57.0* | 12.3* | dCAG dye DR=>29.9
CC1CN(C(=O)c2cccc(S(=O)(=O)Nc3cc(Cl)ccc3Cl)c2)CC(C)O1 (stereo not given) | -10.1 | 0.0 | -0.8 | 0.4 | 40.5* | 33.1 | 5.5*
Cn1ncc2c(=S)nc(Cl)[nH]c21 | 9.5 | -3.4 | 4.7 | · | 3.2 | · | ·
CCOc1ccc2nc(NS(=O)(=O)Cc3ccccc3)sc2c1 | -91.0 | 1.3 | 3.5 | 1.2 | 44.1* | 28.7 | 10.0*
CC(Nc1nc(=S)nc(Nc2ccc(F)cc2)[nH]1)c1ccccc1 (stereo not given) | -19.4 | -0.7 | 1.9 | -1.5 | 67.5* | 9.6 | 11.7*
CC(C)Sc1nsc2nc(=O)c(/C=C3\C=Nc4ccccc43)c(N)n12 | -25.4 | -4.0 | -0.1 | 0.6 | 43.7* | 78.8* | 44.0*

Assay outcomes as filed in PubChem.
